# Source: PubChem (The Scripps Research Institute Molecular Screening Center)
# An excerpt weighted towards active compounds, which were near 1.5% of everything screened.
# OXTR potentiate: human OXTR potentiators, primary screen, fluorescence, CHO-OTR cells, Fluo-8 calcium | AID 2445, 2010 | Fluo-8 calcium fluorescence, potentiator mode; 0% = oxytocin EC15, 100% = EC100 | hit rate 0.061% among 320,000 | activation, % at 3 µM;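 active = activation above that plate's cutoff, the mean activation of tested compounds plus 3 SD, cut at about 6.6% in these data, passing the limit was not always enough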;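 note: 100% uses oxytocin at 75 nM as the full agonist control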
#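 Assay system: CHO cell line stably expressing human OTR. Reagent: EC15 oxytocin agonist. Dosing: single dose, 3.0 µM nominal final compound concentration. Timing: compound 6 min at room temperature before oxytocin, 100 s read. Signal: kinetic Fluo-8 calcium fluorescence. Controls: oxytocin EC15 low and EC100 high.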
# M4 PAM: human M4 muscarinic receptor positive allosteric modulators, primary screen, CHO-K1 cells, Fluo-8 calcium fluorescence | Muscarinic acetylcholine receptor M4 (Homo sapiens), P08173 | CHO-K1 hM4/Gqi5, ACh EC20; 0% = ACh EC20, 100% = maximal ACh | activation, % at 3 µM | hit rate 0.4% among 360,000 | AID 624126, 2012;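 active = activation above its plate's cutoff, the mean activation of sample wells plus 3 SD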
# V1aR counter: agonists of human V1a receptor, primary screen, counter-screen for OXTR agonist project, fluorescence, CHO-V1R cells. Fluo-8 calcium fluorescence, agonist mode; 0% DMSO, 100% 3 nM vasopressin. Vasopressin V1a receptor (Homo sapiens), P37288. hit rate 0.25% among 320,000. activation, % at 3 µM. AID 2797, 2010;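 active = activation above the mean activation of all tested compounds plus 3 SD, per screening run, cut at about 20% in these data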;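 note: signal is peak over basal fluorescence ratio across a 100 second FLIPR read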
# Target sequence (P37288 whole entry, looked up): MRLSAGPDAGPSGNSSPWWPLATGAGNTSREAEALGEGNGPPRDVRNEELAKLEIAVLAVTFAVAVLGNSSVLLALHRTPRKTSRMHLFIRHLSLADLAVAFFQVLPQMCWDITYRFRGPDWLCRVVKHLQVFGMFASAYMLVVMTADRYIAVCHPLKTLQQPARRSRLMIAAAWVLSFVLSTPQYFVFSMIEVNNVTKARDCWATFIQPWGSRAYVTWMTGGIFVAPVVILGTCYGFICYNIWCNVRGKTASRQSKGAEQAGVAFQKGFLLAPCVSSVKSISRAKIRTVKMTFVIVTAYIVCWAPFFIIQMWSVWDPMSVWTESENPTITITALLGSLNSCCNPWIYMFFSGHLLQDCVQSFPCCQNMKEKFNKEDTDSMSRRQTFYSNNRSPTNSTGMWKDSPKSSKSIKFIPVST
# CHRM4 agonist: human M4 muscarinic receptor agonists, primary screen, CHO-K1 cells, Fluo-8 calcium fluorescence. CHO-K1 hM4/Gqi5; vehicle 0%, full acetylcholine response 100%. hit rate 0.14% among 360,000. AID 624127, 2012. activation, % at 3 µM;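 active = activation above the run mean over all test wells plus 3 SD, cut at about 32% in these data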;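 note: peak over basal fluorescence ratio per well then scaled between controls; 0% = DMSO wells and 100% = acetylcholine at EC100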
# CHRM4 antagonist: human M4 muscarinic receptor antagonists, primary screen, CHO cells, Fluo-8 calcium fluorescence. Muscarinic acetylcholine receptor M4 (Homo sapiens), P08173. hit rate 0.73% among 360,000. CHO-hM4 cells, ACh EC80. inhibition, % at 3 µM;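 active = inhibition above its plate's cutoff, the mean inhibition of sample wells plus 3 SD, cut at about 27% in these data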;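 note: 0% = acetylcholine EC80 with DMSO and 100% = DMSO without agonist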
# OXTR ag: human OXTR agonists, primary screen, fluorescence, CHO-OTR cells, Fluo-8 calcium | Fluo-8 calcium fluorescence; normalized: DMSO 0%, oxytocin 100% | AID 2435, 2010 | activation, % at 3 µM | hit rate 0.32% among 320,000 | Oxytocin receptor (Homo sapiens), P30559;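 active = activation above the mean of all tested compounds plus 3 SD, cutoff set per screening run, cut at about 20% in these data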;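 note: peak over basal fluorescence ratio from a 100 s FLIPR kinetic read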
# Starred values were filed as active, the others as inactive; · = not tested or not shown.
SMILES,OXTR potentiate,M4 PAM,V1aR counter,CHRM4 agonist,CHRM4 antagonist,OXTR ag
c1ccc2c(CN3CCCCCCC3)c[nH]c2c1,-1.7,-21.9,1.6,0.2,31.7*,1.9
C[C@]12C[C@H](O)[C@@H](O)C[C@@H]1CC[C@@H]1[C@@H]2CC[C@]2(C)C(=O)CC[C@@H]12,·,-2.9,·,23.1,-8.1,·
O=C1NC(=O)N(c2cccc(Cl)c2)C(=O)/C1=C\c1ccc(Sc2nc3ccccc3[nH]2)o1,-21.2,-7.4,57.3*,24.6,6.2,59.1*
CS(=O)(=O)c1ccc(C2=C(CNC(=O)c3nccs3)[C@H]3CC[C@@H](C2)N3CCOc2ccccc2)cc1,·,-14.5,·,2.0,48.7*,·
C[N+](C)(N)CCOC(=O)C(O)(c1ccccc1)C1CCCCC1 (stereo unspecified),3.7,-14.7,0.4,1.0,99.5*,1.3
CCN(CC)c1ccc(C=C2C(=O)N(C)C(=S)N(C)C2=O)o1,-2.3,-2.6,7.7,3.8,10.2,6.7
Clc1ccc(C[n+]2c(-c3ccccc3)cc(-c3ccccc3)cc2-c2ccccc2)cc1,-5.4,-9.6,1.0,6.2,30.8*,0.8
CCN(CC)c1ccc(/C=C/[N+](=O)[O-])cc1,-17.5,-28.0,72.6*,71.2*,28.6*,41.6*
COC(=O)C1=C(c2ccc(OC(F)(F)F)cc2)C[C@@H]2CC[C@H]1N2C(=O)NCCOc1ccc(OC)cc1,-4.8,-1.7,2.6,3.5,-5.4,-0.3
CCOC(=O)C1CCCN(c2ccc([N+](=O)[O-])c3nonc23)C1 (stereo unspecified),·,-30.9,·,314.2*,52.6*,·
CCCC[N+]12CCC(CC1)C(=C(c1ccccc1)c1ccccc1)C2,-3.2,-15.6,-0.1,0.6,56.9*,-1.8
CC(=O)OC(C)(C)/C=C/C(=O)[C@](C)(O)[C@H]1[C@H](O)C[C@@]2(C)[C@@H]3CC=C4[C@H](C[C@H](O)C(=O)C4(C)C)[C@]3(C)C(=O)C[C@]12C,·,6.4,·,0.0,3.1,·
O=C1NC(=O)N(c2ccccc2)C(=O)/C1=C/c1ccc(Sc2ccccc2)o1,-8.5,6.4,1.4,2.5,-0.5,2.2
CC12CN3CCN(C1)CC(C)(C3)C2=NO,-4.2,0.0,0.4,0.8,2.9,0.7
CC(=O)OC(C)(C)/C=C/C(=O)C(C)(O)C1C(O)CC2(C)C3CC=C4C(CC(O)C(=O)C4(C)C)C3(C)C(=O)CC12C (stereo unspecified),·,16.2*,·,0.6,-7.7,·
COc1cccc(C(c2nnnn2Cc2ccccc2)N2CCC3(CC2)C(=O)NCN3c2ccccc2)c1OC (stereo unspecified),·,-9.4,·,20.0,16.4,·
COC(=O)C1=C(c2ccc(F)cc2OCc2ccccc2)C[C@@H]2CC[C@H]1N2C(=O)NCCN1CCOCC1,-4.8,7.2,1.5,1.4,-8.3,0.5
Cc1ccc2nsnc2c1-n1c(C)nc2ccccc2c1=O,-1.2,29.7*,0.7,1.2,14.0,-0.2
C[CH2][Hg][S]c1ccccc1C(=O)O,12.1*,33.4*,6.6,8.8,35.9*,4.3
CN1CCC(OC(=O)C2c3ccccc3Oc3ccccc32)CC1,-1.9,-20.1,1.7,2.6,98.8*,3.9
CC1CCCN(c2ccc(C(=O)N3CCC4(CC3)OCCO4)cc2[N+](=O)[O-])C1 (stereo unspecified),-5.1,-1.5,0.7,1.6,-7.3,0.3
CC12CCC(=O)CC1CCC1C2C(=O)CC2(C)C1CCC2(C)O (stereo unspecified),·,-2.7,·,0.3,1.8,·
CCN1CCN(Cc2cc(Br)cc(OC)c2O)CC1,-3.1,-26.2,0.5,2.4,39.2*,0.4
Oc1c(Br)cc(Br)cc1CN1CCN(Cc2ccccc2)CC1,-3.5,-11.6,-0.1,-0.9,3.4,-1.7
CC(=O)OCC[N+](C)(C)C,0.2,-20.7,1.7,95.8*,79.0*,-0.4
SMILES,OXTR potentiate,M4 PAM,V1aR counter,CHRM4 agonist,CHRM4 antagonist,OXTR ag
Cc1oc(-c2ccc(F)cc2F)nc1CN1C[C@@H]2C[C@@H](C1)c1cccc(=O)n1C2,-11.8,-0.3,-1.7,1.3,-6.2,-2.4
CCOC(=O)/C(CCCN(CC)CC)=N\O,-6.0,-19.3,1.1,0.3,34.2*,-0.6
Cc1cc(-c2cc(C)c(N)c(C)c2)cc(C)c1N,·,6.0,·,1.3,-2.2,·
O=C1NCN(c2ccccc2)C12CCN(C(c1ccccc1OC(F)(F)F)c1nnnn1C1CCCC1)CC2 (stereo unspecified),·,5.5,·,0.9,-13.4,·
C=CCn1c(O)c(/C(C)=N/N2CCCCCC2)c(=O)[nH]c1=O,-12.2,7.1,-0.1,1.7,4.0,1.9
CCN(CC)c1ccc(/C=C2\C(=O)NC(=S)N(C)C2=O)o1,-4.3,-8.5,23.0*,11.5,8.0,22.1*
C[N+]1(C)[C@@H]2CC(OC(=O)[C@H](CO)c3ccccc3)C[C@H]1[C@@H]1O[C@@H]12 (stereo partly specified),-7.5,·,1.1,·,·,1.2
O=[N+]([O-])c1cc(S(=O)(=O)c2ccc(O)c([N+](=O)[O-])c2)ccc1O,-4.5,0.7,0.2,1.0,4.4,-0.7
C[C@@H]1COc2cccc(N3CCN(C)CC3)c2S(=O)(=O)N1,·,-3.0,·,1.1,1.3,·
CC1=C[C@@H]2c3cccc4[nH]cc(c34)C[C@H]2N(C)C1,-9.2,-15.9,1.1,2.3,56.9*,1.7
Cc1nc2ccccc2c(=O)n1-c1cccc(O)c1,-2.4,17.2*,0.0,0.5,-8.0,-2.3
O=c1[nH]c(O)c(N=Nc2ccc([N+](=O)[O-])cc2)c(=O)[nH]1,-6.2,5.8,0.1,2.1,0.8,0.4
c1ccc2c[n+](CCCCCCCCCC[n+]3ccc4ccccc4c3)ccc2c1,·,-9.8,·,0.8,26.8*,·
C[N+](C)(C)CCOC(=O)CBr,4.5,0.4,0.5,0.8,-8.5,0.3
CCOP(=O)(CCP(=O)(OCC)OCC)OCC.C[CH2][Sn]([Cl])([Cl])[CH2]C,·,3.9,·,0.1,-9.3,·
CC[N+](CC)(CC)CCCOC(=O)C(O)(c1ccccc1)C1CCCCC1 (stereo unspecified),-5.9,-21.5,0.2,-0.3,98.6*,-0.5
CCC[N+]12CCC(CC1)C(=C(c1ccccc1)c1ccccc1)C2,0.1,-15.7,0.4,0.7,57.0*,0.9
Cc1cc(-c2ccccc2)cc(-c2ccccc2)[n+]1CCc1ccccc1,-1.8,-7.3,0.1,2.0,37.8*,0.1
